Screening results from PubChem.
Dynein cargo inh: blocks dynein driven cargo transport along microtubules. 3617.4 mouse cells, GR-EGFP nuclear translocation imaging; test concentration mostly 20 µM; stimulated with dexamethasone, 1 µM; hits give low values. 0.47% of 220,000 active. z-score, hits read low;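 active = plate z-score of nuclear minus cytoplasmic receptor signal below a set negative limit, without overly bright fluorescence or cell loss, cut at about -3.5 in these data, passing the limit was not always enough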;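 note: z-score of nuclear minus cytoplasmic ring GR-EGFP intensity difference per well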
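medium = tetracycline-free induction medium containing charcoal-stripped FBS | also added = 1.0 µM final dexamethasone stimulus | schedule = 48 h induction, 1 h compound, 30 min dex at 37 °C | technique = fixed, Hoechst-stained cells imaged at 10x for EGFP | measure = GR-EGFP nuclear translocation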
CHOP inh: inhibitors of CHOP induction in ER stress response | inhibition, % at 10 µM | 3.8% of 220,000 active | CHO-K1 CHOP-promoter luciferase, tunicamycin-induced, 15-18 h;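 active = compounds that reduced the stress-induced luciferase reporter signal by more than about 70% of percent inhibition, limit read from the data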;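 note: 0% = tunicamycin plus vehicle and 100% = wells without tunicamycin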
L major viab: reduces viability of Leishmania major promastigotes; inhibition, % at 10 µM; AID 1063; resazurin fluorescence viability; 9% of 200,000 active; in the data active = inhibition above about 50%;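 note: promastigotes grown with compound for 44 hours at 28 °C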
MT stabilizer: stabilizes microtubules in HeLa cells | HeLa tubulin immunostaining HCS, 24 h; share of cells brighter than vehicle mean+2SD | % tubulin-high responders, % at 10 µM | 0.83% of 200,000 active;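 active = plate Z-score above 3 for both tubulin-high and condensed-nucleus cell shares, with cell loss under 80%, at 10 µM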;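 note: anti alpha tubulin signal scored within the nucleus-defined area of each cell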
bCat nuc transl: modulators of beta-catenin nuclear translocation | 0.3% of 190,000 active | AID 1665 | HeLa beta-catenin nuclear translocation, immunofluorescence imaging | nuclear translocation activity, % at 5 µM;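 active = nuclear translocation activity above 50% at 5 µM, with a well cell count of 50 or more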;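 note: per-cell ratio of nuclear to cytoplasmic median beta-catenin stain intensity; plate controls were DMSO negative control for no effect and GSK-3 inhibitor IX positive control for full effect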
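Test system: human HeLa cells, endogenous beta-catenin. Times: 24 h compound exposure, 37°C. Measured by: beta-catenin immunofluorescence imaging with DAPI.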
Autophagy HCS: alters autophagy in cells; calls only at 10 µM (by protocol); 0.98% of 190,000 active; MEF GFP-LC3 puncta imaging; test concentration mostly 10 µM;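 active = percentage of spot-positive cells more than 3 SD above its plate mean, without a fluorescence outlier flag or 80% toxicity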;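 note: spot-positive cell cutoff set from DMSO-treated cells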
* marks the source's active call; other numbers are inactive results; i = inactive; . = no result shown; + = active, no number. Hits are enriched below; roughly 12% of the tested compounds scored in any of these assays.

SMILES	Dynein cargo inh	CHOP inh	L major viab	MT stabilizer	bCat nuc transl	Autophagy HCS
COCCCN1C(=O)c2[nH]nc(-c3ccccc3O)c2C1c1cccc(Cl)c1 (stereo unspecified)	0.0471	.	36.0	36.2*	-4.5	+
COc1cc(/C=N/N=C(\N)c2nonc2N)cc(OC)c1O	-0.573	-15.8	.	.	0.9	.
O=C(Nc1ccc(F)cc1)C1CCN(S(=O)(=O)c2cccs2)CC1	1.8	8.9	6.6	1.9	-0.6	i
CCc1ccccc1NNC(=O)c1snnc1C	-0.619	10.9	.	.	-4.6	.
Cc1ccc(NS(=O)(=O)c2ccc(C(=O)OCC(=O)NCC3CCCO3)cc2)cc1 (stereo unspecified)	0.94	16.2	1.2	5.4	8.8	i
CCn1c(C)c(C)c2cc(C(=O)Nc3cccc(Cl)c3)ccc21	-0.536	-54.3	62.2*	3.4	2.8	i
Cc1ccc(NC(=S)NC(=O)c2ccc(F)cc2)cc1S(=O)(=O)Nc1cccc(Cl)c1	1.27	1.9	42.6	19.7*	5.2	i
CCOc1ccc(NC(=O)c2cc3cc4ccc(OC)cc4nc3o2)cc1	-0.0376	-3.7	100.1*	2.3	.	i
CCCn1c(SCCc2ccccc2)nc2c1c(=O)[nH]c(=O)n2C	-0.581	5.5	-2.3	1.5	-3.4	i
COc1ccc(/C=N/N=C(\N)c2nonc2N)cc1	1.09	28.9	-0.2	4.9	-0.2	i
O=C(CCCNS(=O)(=O)c1ccc(Cl)c(Cl)c1)NCCc1ccccn1	-1.28	-8.8	-3.0	2.3	-1.2	i
COc1nc(Nc2nc3ccccc3c(=O)[nH]2)nc2ccc(C)cc12	-0.0699	88.4*	.	.	-0.2	.
CCCCOC(=O)c1ccc(NC(C)=O)cc1	1.69	62.3	-3.9	5.5	0.7	i
COc1ccccc1-c1nnc(SCC(=O)NC2CCS(=O)(=O)C2)n1CCc1ccccc1 (stereo unspecified)	0.706	-34.9	2.1	1.5	1.7	i
CN(C)CCCN(C(=O)c1sc2ccccc2c1Cl)c1nc2ccc(F)cc2s1	-0.0162	59.3	71.7*	2.3	.	i
Cc1ccn2c(-c3csc(NCc4ccco4)n3)c(C)nc2c1	-1.61	33.6	22.6	4.3	-2.6	i
O=C(O)c1ccccc1-c1nc2cc(Cl)ccc2c(=O)n1O	-0.328	7.7	-15.7	2.2	-2.6	i
COC(=O)Cn1nnc(N2CCOCC2)n1	-0.653	-18.9	.	.	-1.9	.
COCc1cc(C)nc(SCC(=O)Nc2cccc(C)c2C)c1C#N	1.54	31.8	-1.6	2.8	-0.5	i
CCCCN(C(=O)CSc1nnc(-c2ccccc2OC)n1C)c1c(N)n(Cc2ccccc2)c(=O)[nH]c1=O	0.487	-2.9	60.9*	2.5	-3.1	i
Cc1ccc(NC(=O)N/C=C/c2ccc(Cl)cc2)cc1	0.185	10.5	7.5	1.8	2.8	i
OCCC1CN(Cc2nc3ccccc3s2)CCN1C1CCCC1 (stereo unspecified)	1.74	-10.6	66.8*	2.5	0.8	i
Cc1cc(N2CCCCC2)nc2ccccc12	1.51	-3.4	18.6	2.6	0.2	i
Cc1cccc(C(=O)N2CCc3cc(-c4nc(NC(=O)Cn5nnc6ccccc6c5=O)sc4C)ccc32)c1	-0.383	48.6	8.0	3.3	.	i
COc1ccc(-c2nn3c(-c4ccco4)nnc3s2)cc1OC	-0.594	32.5	88.4*	2.4	1.2	i
SMILES	Dynein cargo inh	CHOP inh	L major viab	MT stabilizer	bCat nuc transl	Autophagy HCS
CCOc1cc(-c2c(C#N)c(N)nc3c2CCc2ccccc2-3)ccc1O	-0.907	78.0*	90.3*	23.1	-2.3	i
COc1cc(/C=N/n2c(-c3ccc4c(c3)NC(=O)CO4)csc2=Nc2cccc(C)c2)ccc1O	0.827	41.1	91.6*	4.8	-1.0	i
N=C(N)SCCc1ccc(CCSC(=N)N)cc1	.	5.1	.	.	.	.
Cc1c(Cl)cccc1NC(=S)N1CCN(Cc2ccc3c(c2)OCO3)CC1	-0.211	13.2	74.0*	6.1	3.4	i
CCCCNCC1C(Oc2ccc(Cl)cc2)C(=O)N1c1ccccc1C (stereo unspecified)	-0.427	77.4*	40.5	1.7	-3.4	i
CCOC(=O)N1CCN(C(=O)CSc2ccc3nnc(CCNC(=O)c4ccc(OC)cc4)n3n2)CC1	0.617	-0.9	-6.2	3.6	-0.7	i
O=C(CSc1nn(-c2ccc(Cl)cc2)c(=S)s1)NCC1CCCO1 (stereo unspecified)	-0.529	8.6	3.8	1.9	0.6	i
C=CCN(c1ccccc1)S(=O)(=O)c1ccc(Cl)c(C(=O)OCC(=O)c2[nH]c(C)c(C(C)=O)c2C)c1	0.689	43.5	75.7*	3.2	.	i
c1ccc(OCCOCCN2CCN(C(c3ccccc3)c3ccccc3)CC2)cc1	-0.504	72.8*	20.7	2.4	-3.2	i
O=C(Nc1ccccc1)Nc1ccccc1-n1ccnc1	0.461	6.0	80.3*	2.1	-0.5	i
Cc1cc(C)c(NC(=O)C(C)c2cccc(C(=O)c3ccccc3)c2)c(C)c1 (stereo unspecified)	1.06	16.1	5.7	1.5	-0.7	i
CC(NC(=O)C1(c2cccs2)CCOCC1)c1ccccc1 (stereo unspecified)	-0.349	-4.2	-3.3	2.8	-2.1	i
CC1CCc2nc(NC(=O)CN3CCN(Cc4ccc5c(c4)OCO5)CC3)sc2C1 (stereo unspecified)	1.56	82.5*	99.4*	4.2	3.5	i
Cc1cccc(C)c1NC(=O)CSc1nnc([C@H](C)NC(=O)OC(C)(C)C)o1	-0.32	79.2*	-3.5	4.5	-2.5	i
Cc1cccc(N2CCN(C(=O)C3CCN(S(=O)(=O)c4cccc5cccnc45)CC3)CC2C)c1 (stereo unspecified)	0.143	28.4	14.2	3.2	0.7	i
CCCc1sc(N/N=C/c2ccccn2)nc1-c1ccc(Br)cc1	1.49	61.4	96.5*	2.3	-2.2	i
Cc1cccc2sc(NC(=O)CSc3nc4ccccc4o3)nc12	-0.994	67.5	-8.7	1.9	2.1	i
CCCCCCn1c(CN2CCCCC2CC)nc2c1c(=O)n(C)c(=O)n2C (stereo unspecified)	1.12	92.3*	59.7*	1.5	-1.0	i
O=C1C=C(Nc2ccc(Cl)cc2)C(=O)N1c1ccc(Cl)cc1	-0.089	13.3	-8.6	4.4	1.1	i
COc1ccc(N(CC(=O)Nc2ccc3c(c2)OCCO3)S(=O)(=O)c2c(C)nn(C)c2C)cc1	-0.165	-7.5	43.2	3.0	-0.5	i
CC1CN(c2ccc([N+](=O)[O-])c(NCCOc3ccccc3)c2)CCN1 (stereo unspecified)	0.519	3.0	100.2*	1.2	2.9	i
Cc1ccc(OCCOCCN(C)C)c(Cl)c1	0.103	15.5	84.5*	4.0	2.7	i
